These compounds were tested on KB (assay: Cytotoxicity against human KB cells). Details: Homo sapiens, KB; read-out: IC50; call rule not given here.
Assay type: functional, cell-based

| SMILES | IC50 |
| --- | --- |
| CC(=O)O[C@@H]1[C@@H](O)[C@H](C)O[C@@H](Oc2cc(O)c3c(c2)[C@H]([C@H]2c4cc(C)cc(O)c4C(=O)c4c(O)cc(O)cc42)c2cc(C)cc(O)c2C3=O)[C@@H]1OC(C)=O | 1300 nM |
| CC(=O)O[C@@H]1[C@@H](O)[C@H](C)O[C@@H](Oc2cc(O)c3c(c2)[C@H]([C@@H]2c4cc(C)cc(O)c4C(=O)c4c(O)cc(O[C@@H]5O[C@@H](C)[C@H](O)[C@@H](OC(C)=O)[C@H]5OC(C)=O)cc42)c2cc(C)cc(O)c2C3=O)[C@@H]1OC(C)=O | 2500 nM |
| CC(=O)O[C@@H]1[C@@H](O)[C@H](C)O[C@@H](Oc2cc(O)c3c(c2)[C@@H]([C@H]2c4cc(C)cc(O)c4C(=O)c4c(O)cc(O)cc42)c2cc(C)cc(O)c2C3=O)[C@@H]1OC(C)=O | 800 nM |
| CC(=O)O[C@@H]1[C@@H](O)[C@H](C)O[C@@H](Oc2cc(O)c3c(c2)[C@H]([C@H]2c4cc(C)cc(O)c4C(=O)c4c(O)cc(O[C@@H]5O[C@@H](C)[C@H](O)[C@@H](OC(C)=O)[C@H]5OC(C)=O)cc42)c2cc(C)cc(O)c2C3=O)[C@@H]1OC(C)=O | 900 nM |
| Cc1cc(O)c2c(c1)[C@@H]([C@H]1c3cccc(O)c3C(=O)c3c(O)cc(C)cc31)c1cc(O)cc(O)c1C2=O | 1800 nM |
| Cc1cc(O)c2c(c1)[C@H]([C@@H]1c3cc(C)cc(O)c3C(=O)c3c(O)cc(O)cc31)c1cccc(O)c1C2=O | 3400 nM |
| Cc1cc(O)c2c(c1)[C@H]([C@H]1c3cccc(O)c3C(=O)c3c(O)cc(C)cc31)c1cccc(O)c1C2=O | 200 nM |
| CC(=O)O[C@@H]1[C@@H](O)[C@H](C)O[C@@H](Oc2cc(O)c3c(c2)C(=O)c2cc(C)cc(O)c2C3=O)[C@@H]1OC(C)=O | 1900 nM |
| Cc1cc(O)c2c(c1)[C@H]([C@H]1c3cc(C)cc(O)c3C(=O)c3c(O)cc(O)cc31)c1cc(O)cc(O)c1C2=O | 2500 nM |
| CC(=O)O[C@@H]1[C@@H](OC(C)=O)[C@H](Oc2cc(O)c3c(c2)C(C(C)=O)c2cc(C)cc(O)c2C3=O)O[C@@H](C)[C@H]1OC(C)=O (some centres not stated) | 70 nM |
| CC(=O)O[C@@H]1[C@@H](O)[C@H](C)O[C@@H](Oc2cc(O)c3c(c2)[C@H]([C@H]2c4cc(C)cc(O)c4C(=O)c4c(O)cc(O[C@@H]5O[C@@H](C)[C@H](OC(C)=O)[C@@H](O)[C@H]5OC(C)=O)cc42)c2cc(C)cc(O)c2C3=O)[C@@H]1OC(C)=O | 800 nM |
| CC(=O)O[C@@H]1[C@@H](O)[C@H](C)O[C@@H](Oc2cc(O)c3c(c2)[C@H]([C@@H]2c4cc(C)cc(O)c4C(=O)c4c(O)cc(O[C@@H]5O[C@@H](C)[C@H](OC(C)=O)[C@@H](O)[C@H]5OC(C)=O)cc42)c2cc(C)cc(O)c2C3=O)[C@@H]1OC(C)=O | 1200 nM |
| CC(=O)O[C@@H]1[C@@H](O)[C@H](C)O[C@@H](Oc2cc(O)c3c(c2)[C@@H]([C@@H]2c4cc(C)cc(O)c4C(=O)c4c(O)cc(O[C@@H]5O[C@@H](C)[C@H](OC(C)=O)[C@@H](O)[C@H]5OC(C)=O)cc42)c2cc(C)cc(O)c2C3=O)[C@@H]1OC(C)=O | 1000 nM |
| CC(=O)O[C@@H]1[C@@H](O)[C@H](C)O[C@@H](Oc2cc(O)c3c(c2)[C@@H]([C@@H]2c4cc(C)cc(O)c4C(=O)c4c(O)cc(O)cc42)c2cc(C)cc(O)c2C3=O)[C@@H]1OC(C)=O | 3300 nM |
| CC(=O)O[C@@H]1[C@@H](O)[C@H](C)O[C@@H](Oc2cc(O)c3c(c2)[C@H]([C@@H]2c4cc(C)cc(O)c4C(=O)c4c(O)cc(O)cc42)c2cc(C)cc(O)c2C3=O)[C@@H]1OC(C)=O | 4500 nM |
| Cc1cc(O)c2c(c1)[C@H]([C@@H]1c3cccc(O)c3C(=O)c3c(O)cc(C)cc31)c1cccc(O)c1C2=O | 1200 nM |
| Cc1cc(O)c2c(c1)[C@H]([C@H]1c3cc(C)cc(O)c3C(=O)c3c(O)cc(O)cc31)c1cccc(O)c1C2=O | 1400 nM |
| Cc1cc(O)c2c(c1)[C@@H]([C@H]1c3cc(C)cc(O)c3C(=O)c3c(O)cc(O)cc31)c1cc(O)cc(O)c1C2=O | 1100 nM |
| Cc1cc(O)c2c(c1)[C@@H]([C@H]1c3cc(C)cc(O)c3C(=O)c3c(O)cc(O)cc31)c1cccc(O)c1C2=O | 1200 nM |
| COc1cccc2c1C(=O)c1c(O)c3c(c(O)c1C2=O)C[C@@](O)(C(=O)CO)C[C@@H]3O[C@H]1C[C@H](N)[C@H](O)[C@H](C)O1 [DOXORUBICIN] | 200 nM |
| Cc1cc(O)c2c(c1)Cc1cc(O)cc(O)c1C2=O [EMODIN ANTHRONE] | 3900 nM |
| CC(=O)O[C@@H]1[C@@H](O)[C@H](C)O[C@@H](Oc2cc(O)c3c(c2)Cc2cc(C)cc(O)c2C3=O)[C@@H]1OC(C)=O [PRINOIDIN] | 45 nM |

Same assay, conditions: kb

| SMILES | IC50 |
| --- | --- |
| CC(=O)O[C@H]1[C@H](Oc2cc(O)c3c(c2)C(=O)c2cc(C)cc(O)c2C3=O)O[C@@H](C)[C@H](O)[C@H]1O | Not Active |
| CC(=O)O[C@@H]1[C@@H](OC(C)=O)[C@H](C)O[C@@H](Oc2cc(O)c3c(c2)C(=O)c2cc(C)cc(O)c2C3=O)[C@@H]1OC(C)=O | Not Active |
| CC(=O)O[C@@H]1[C@@H](O)[C@H](C)O[C@@H](Oc2cc(O)c3c(c2)C(=O)c2cc(C)cc(O)c2C3=O)[C@@H]1O | Not Active |
| Cc1cc(O)c2c(c1)C(=O)c1cccc(O)c1C2=O [CHRYSOPHANOL] | Not Active |
| Cc1cc(O)c2c(c1)C(=O)c1cc(O)cc(O)c1C2=O [EMODIN] | Not Active |
| CC(=O)Oc1cc(C)cc2c1C(=O)c1c(OC(C)=O)cc(O[C@@H]3O[C@@H](C)[C@H](OC(C)=O)[C@@H](OC(C)=O)[C@H]3OC(C)=O)cc1C2=O [FRANGULIN A PERACETATE] | Not Active |
| COc1cc(O)c2c(c1)C(=O)c1cc(C)cc(O)c1C2=O [PHYSCION] | Not Active |

Each compound was assayed on Mus musculus (assay: Toxicity in mouse P388 cells xenografted CDF1 mouse assessed as survival time at 10 mg/kg, ip). Details: in vivo.
Assay type: organism-based
Design: dose 10 mg/kg, route intraperitoneal
In short: (§1)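 Two CDF1 mice per dose received P388 leukaemia cells intravenously, then a single intraperitoneal injection of the compound at 10, 5 or 2.5 mg/kg. The read-out was survival time in days after injection, compared with the average survival of the grafted mice.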

| SMILES | Survival |
| --- | --- |
| CC(=O)O[C@@H]1[C@@H](O)[C@H](C)O[C@@H](Oc2cc(O)c3c(c2)Cc2cc(C)cc(O)c2C3=O)[C@@H]1OC(C)=O [PRINOIDIN] | 2 days |

These compounds were tested on Mus musculus (assay: Toxicity in mouse P388 cells xenografted CDF1 mouse assessed as survival time at 5 mg/kg, ip). Details: in vivo.
Assay type: organism-based
Design: dose 5 mg/kg, route intraperitoneal
In short: as §1

| SMILES | Survival |
| --- | --- |
| CC(=O)O[C@@H]1[C@@H](O)[C@H](C)O[C@@H](Oc2cc(O)c3c(c2)Cc2cc(C)cc(O)c2C3=O)[C@@H]1OC(C)=O [PRINOIDIN] | 4 days |

The compounds below were run on Mus musculus (assay: Toxicity in mouse P388 cells xenografted CDF1 mouse assessed as survival time at 2.5 mg/kg, ip). Details: in vivo.
Assay type: organism-based
Design: dose 2.5 mg/kg, route intraperitoneal
In short: as §1

| SMILES | Survival |
| --- | --- |
| CC(=O)O[C@@H]1[C@@H](O)[C@H](C)O[C@@H](Oc2cc(O)c3c(c2)Cc2cc(C)cc(O)c2C3=O)[C@@H]1OC(C)=O [PRINOIDIN] | 7 days |

— ChEMBL document CHEMBL1155764, “Cytotoxicity of Rhamnosylanthraquinones and Rhamnosylanthrones from Rhamnus nepalensis” (J Nat Prod, 2001)
